Source: PubChem BioAssay AID623942 (The Scripps Research Institute Molecular Screening Center, 2012)
Active and inactive are the calls of the source.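 The calls were made as follows: active = IC50 at or below 50 µM; inactive = IC50 above 50 µM.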

Biological target: RecBCD enzyme subunit RecC (Escherichia coli (strain K12)) + RecBCD enzyme subunit RecB (Escherichia coli (strain K12)) (UniProt P07648+P08394)
Experiment: RecBCD helicase and Chi cutting inhibitors, dose response, counter-screen for AddAB inhibitor project, biochemical, radioactive gel readout (AID 623942)
Conditions: purified RecBCD, Chi cutting/unwinding
How it was run: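 Test system – purified E. coli RecBCD · Quantity – 0.15 nM RecBCD · Reagent – 0.1 nM labeled Chi+F DNA plus 5 mM ATP · Timing – 1 min at 37 °C · Signal – gel autoradiography of 32P-labeled DNA products · Evaluation – IC50 from loss of 1.46 kb Chi-cut fragment versus DMSO · Benchmarks – DMSO control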

RecBCD enzyme subunit RecC (Escherichia coli (strain K12)) + RecBCD enzyme subunit RecB (Escherichia coli (strain K12)), sequence (P07648 whole entry, looked up): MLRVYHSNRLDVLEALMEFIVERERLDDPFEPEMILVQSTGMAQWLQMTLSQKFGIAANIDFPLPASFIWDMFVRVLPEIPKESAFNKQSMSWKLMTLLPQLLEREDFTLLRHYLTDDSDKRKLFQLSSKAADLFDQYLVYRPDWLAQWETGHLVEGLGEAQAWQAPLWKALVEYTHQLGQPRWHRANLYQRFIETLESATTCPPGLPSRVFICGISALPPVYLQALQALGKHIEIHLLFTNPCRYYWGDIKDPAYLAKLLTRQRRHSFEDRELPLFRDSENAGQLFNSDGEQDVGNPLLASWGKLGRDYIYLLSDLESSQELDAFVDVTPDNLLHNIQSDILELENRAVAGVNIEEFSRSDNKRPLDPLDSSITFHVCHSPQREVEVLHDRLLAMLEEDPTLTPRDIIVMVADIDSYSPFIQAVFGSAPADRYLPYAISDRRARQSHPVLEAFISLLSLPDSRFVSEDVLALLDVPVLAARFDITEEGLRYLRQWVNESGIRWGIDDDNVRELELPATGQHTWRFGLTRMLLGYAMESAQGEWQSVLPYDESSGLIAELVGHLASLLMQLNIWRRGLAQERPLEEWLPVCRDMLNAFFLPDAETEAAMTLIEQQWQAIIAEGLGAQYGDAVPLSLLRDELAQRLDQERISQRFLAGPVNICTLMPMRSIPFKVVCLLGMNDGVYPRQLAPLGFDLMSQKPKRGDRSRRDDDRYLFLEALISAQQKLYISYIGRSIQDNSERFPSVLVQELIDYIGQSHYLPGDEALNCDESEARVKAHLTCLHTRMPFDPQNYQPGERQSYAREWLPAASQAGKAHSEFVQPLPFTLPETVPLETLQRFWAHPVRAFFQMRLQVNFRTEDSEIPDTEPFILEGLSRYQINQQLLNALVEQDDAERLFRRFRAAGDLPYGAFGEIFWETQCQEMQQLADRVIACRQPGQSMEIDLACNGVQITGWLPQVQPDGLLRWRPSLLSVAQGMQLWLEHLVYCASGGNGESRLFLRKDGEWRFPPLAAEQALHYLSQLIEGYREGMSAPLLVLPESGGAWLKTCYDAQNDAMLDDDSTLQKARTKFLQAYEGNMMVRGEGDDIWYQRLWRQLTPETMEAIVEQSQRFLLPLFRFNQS
RecBCD enzyme subunit RecC (Escherichia coli (strain K12)) + RecBCD enzyme subunit RecB (Escherichia coli (strain K12)), sequence (P08394 whole entry, looked up): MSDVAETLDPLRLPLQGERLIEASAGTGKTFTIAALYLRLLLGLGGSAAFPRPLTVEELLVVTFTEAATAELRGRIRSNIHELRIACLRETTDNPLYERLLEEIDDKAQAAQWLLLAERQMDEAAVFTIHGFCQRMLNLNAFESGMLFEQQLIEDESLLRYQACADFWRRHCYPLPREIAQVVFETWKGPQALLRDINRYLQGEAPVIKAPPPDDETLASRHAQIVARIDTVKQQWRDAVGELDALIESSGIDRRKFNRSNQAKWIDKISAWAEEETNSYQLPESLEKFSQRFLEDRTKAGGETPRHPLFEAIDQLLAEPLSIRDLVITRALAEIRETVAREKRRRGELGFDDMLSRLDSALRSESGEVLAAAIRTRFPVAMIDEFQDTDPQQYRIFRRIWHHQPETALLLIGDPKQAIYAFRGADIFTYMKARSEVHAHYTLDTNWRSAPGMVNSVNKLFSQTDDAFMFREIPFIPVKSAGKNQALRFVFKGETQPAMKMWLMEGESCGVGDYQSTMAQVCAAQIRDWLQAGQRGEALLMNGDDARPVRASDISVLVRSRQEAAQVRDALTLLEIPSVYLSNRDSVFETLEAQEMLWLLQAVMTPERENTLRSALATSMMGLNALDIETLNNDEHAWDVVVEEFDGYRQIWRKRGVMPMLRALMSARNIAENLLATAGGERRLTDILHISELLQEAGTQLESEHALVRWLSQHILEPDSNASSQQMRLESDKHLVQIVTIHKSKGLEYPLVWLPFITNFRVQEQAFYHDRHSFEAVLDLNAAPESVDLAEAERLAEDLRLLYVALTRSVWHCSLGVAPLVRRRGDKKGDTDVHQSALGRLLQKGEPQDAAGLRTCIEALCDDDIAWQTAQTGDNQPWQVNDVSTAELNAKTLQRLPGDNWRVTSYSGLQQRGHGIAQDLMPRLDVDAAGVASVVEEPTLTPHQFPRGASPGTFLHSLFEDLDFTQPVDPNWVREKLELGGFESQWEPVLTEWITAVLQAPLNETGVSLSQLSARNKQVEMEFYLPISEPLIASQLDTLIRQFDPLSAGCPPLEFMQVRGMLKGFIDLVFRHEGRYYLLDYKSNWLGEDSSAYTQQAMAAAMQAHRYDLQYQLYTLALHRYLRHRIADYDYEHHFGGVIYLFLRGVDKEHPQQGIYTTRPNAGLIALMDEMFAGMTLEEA

IC50 | Compound
20 µM | N#Cc1c(NC(=O)c2ccc([N+](=O)[O-])o2)sc2c1CCC2
inactive | O=C(Nc1ccc(N2CCOCC2)cc1)c1ccc([N+](=O)[O-])o1
49 µM | O=C(Nc1ncccn1)c1ccc([N+](=O)[O-])o1
> 500 µM (inactive) | C=CCn1c(Sc2ncc([N+](=O)[O-])s2)n[nH]c1=O
20 µM | CCn1cc(C(=O)O)c(=O)c2cc(F)c(N3CCN(C(=S)Nc4ccccc4C(F)(F)F)CC3)cc21
> 500 µM (inactive) | Cc1cccnc1NC(=O)c1ccc([N+](=O)[O-])o1
> 500 µM (inactive) | CC(=O)Nc1ccc2nc(NC(=O)c3ccc([N+](=O)[O-])o3)sc2c1
0.6 µM | CCn1cc(C(=O)O)c(=O)c2cc(F)c(N3CCN(C(=S)Nc4cccc(C(F)(F)F)c4)CC3)cc21
0.6 µM | CCn1cc(C(=O)O)c(=O)c2cnc(N3CCN(C(=S)Nc4cccc(C(F)(F)F)c4)CC3)nc21
38 µM | Cc1ccc2nc(/C(C#N)=C\c3ccc([N+](=O)[O-])o3)[nH]c2c1
inactive | NC(=O)c1ccsc1NC(=O)COC(=O)c1ccc([N+](=O)[O-])o1
20 µM | O=C(Nc1cccc(NC(=O)c2ccccc2Cl)c1)c1ccc([N+](=O)[O-])o1
> 500 µM (inactive) | O=C(OCC(=O)c1cccs1)c1ccc([N+](=O)[O-])o1
10 µM | CCn1cc(C(=O)O)c(=O)c2cnc(N3CCN(C(=S)Nc4ccccc4C(F)(F)F)CC3)nc21
> 500 µM (inactive) | O=C(NCc1cccnc1)c1ccc([N+](=O)[O-])o1
